Each structure is given as a SMILES string. Among all 130,000 compounds or so, about 1,000 (0.77%) were called active. Roughly 1% stayed inconclusive and do not appear here.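 Rule for the calls: active = activation at 2 µM above a set limit, confirmed on inspection of the cell images; inconclusive = above the set limit but not confirmed on image inspection; inactive = the rest.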 Only a selection was taken, and actives are over-represented in it overall.

Results on 33 compounds are retold here after PubChem BioAssay AID1296 (Columbia University Molecular Screening Center, 2008).

A short description of this experiment: activators of insulin promoter-driven GFP, primary screen, imaging, TRM-6 cells, eGFP reporter, cell count (AID 1296).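 For activation: share of cells whose green reporter signal exceeds an intensity cutoff.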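 For normalized cell count: cells counted after 48 h compound exposure.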 The note with it: at 2 µM; activation: stronger effect = higher value, plate-scaled: unstimulated 0, stimulated control 100; normalized cell count: measured here: cell count (toxicity). A digest of the protocol: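 Test system: human fetal islet-derived TRM-6 cells with tamoxifen-inducible insulin promoter–eGFP reporter; schedule: overnight tamoxifen, then two-day compound incubation at 37 °C; measured by: high-content imaging of fixed cells with Hoechst nuclear stain; evaluation: percent cells above green-intensity threshold, converted to percent activation versus plate controls; control set: stimulated and unstimulated wells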
`COc1ccc(-c2nc3ccccc3n2CCC(C)C)cc1OC`: the activation was -9.86% (inactive) and the normalized cell count turned out to be 74.4%.
The matching figures for `Cc1ccccc1OCC(=O)NCC(=O)OCC(=O)c1ccc2ccccc2c1`: -2.78% (inactive) and 105%.
On to `O=C(CSc1nc2ccc([N+](=O)[O-])cc2[nH]1)c1ccc(Cl)cc1`, for which the activation was -3.7% (inactive) and the normalized cell count turned out to be 85.9%.
On to `O=C(NCc1ccco1)c1nn2cccnc2c1Cl`, for which the activation is 0% (inactive) and the normalized cell count came to 126%.
With `Cc1nn(Cc2ccc(C(=O)N3N=C(C(F)F)CC3(O)C(F)F)cc2)c(C)c1[N+](=O)[O-]` (stereo unspecified), the activation is 4.44% (inactive) and the normalized cell count is 126%.
`CSCc1ccc(C(=O)Nc2cc(C)cc(C)c2)cc1`: the activation was -9.09% (inactive) and the normalized cell count is 139%.
For the compound `Cc1nc2scc(-c3cccs3)c2c(=O)n1N`, the activation is -9.8% (inactive) and the normalized cell count was determined as 105%.
As for `C=CCc1cccc2cc(C(=O)OCC)c(=O)oc12`, the activation is 7.14% (inactive) and the normalized cell count was found to be 70.6%.
`Cc1cc(NC(=O)COC(=O)COc2ccc(Cl)cc2C)c([N+](=O)[O-])cc1C`: the activation was 0% (inactive) and the normalized cell count amounted to 143%.
For `CCCC(=O)Nc1ccc(C(=O)NCCCn2ccnc2)cc1`, the activation is 456% (active) and the normalized cell count came out at 48.4%.
As to `COCCNC(=S)c1ccc(OC)cc1`, the activation is 433% (active) and the normalized cell count stood at 62.5%.
In the case of `Cn1cccc1-c1nc2ccccc2n1C`, the activation was 300% (active) and the normalized cell count was determined as 75.7%.
Regarding `CC(C)(C)NC(=O)CN(C(=O)c1ccc(Cl)nc1)c1cccc2ccccc12`, the activation is 108% (inactive) and the normalized cell count was 93%.
On to `COc1ccc(-c2noc(-c3ccc(C)cc3)n2)cc1`, for which the activation is 1.41% (inactive) and the normalized cell count is 143%.
The matching figures for `CC1CC(C)CN(C(=O)CSc2ccsc2[N+](=O)[O-])C1` (stereo unspecified): 0% (inactive) and 74.7%.
On to `CC1(C)CC(=O)c2cnc3nc4ccccc4n3c2C1`, for which the activation was -76.2% (inactive) and the normalized cell count is 56.3%.
Regarding `C=CCOc1c(Br)cc(/C=N\n2nnnc2N)cc1OC`, the activation is 0% (inactive) and the normalized cell count came out at 53.2%.
For the compound `COC(=O)CSc1nc(C)c2ccc(OC)cc2n1`, the activation is 438% (active) and the normalized cell count was determined as 69.4%.
Regarding `COC(=O)CSc1nnc(-c2cccnc2)o1`, the activation is 5.13% (inactive) and the normalized cell count was found to be 134%.
For `CCN1/C(=C\c2ccc3ccccc3[n+]2CC)Sc2cc(C)ccc21`, the activation is 567% [fluoresces] (active) and the normalized cell count was determined as 15.3%.
`CCCC(=O)NC(Nc1ccccc1OC)C(Cl)(Cl)Cl` (stereo unspecified): the activation was -4.35% (inactive) and the normalized cell count was determined as 88%.
The matching figures for `CC(C)C(C)(C#N)NC(=O)CSc1nncn1-c1ccccc1` (stereo unspecified): -7.14% (inactive) and 91.1%.
For `CC1(C)CC(=O)C(N=Nc2ccc(S(=O)(=O)N3CCCCCC3)cc2)=C(O)C1`, the activation is 0% (inactive) and the normalized cell count was determined as 78.9%.
Regarding `O=C(O)COc1ccc(/C=N/O)cc1Br`, the activation is 8.33% (inactive) and the normalized cell count amounted to 101%.
For `CC(=O)NCCC(=O)Nc1nc(C)c(Cc2ccc3c(c2)OCO3)s1` the same measures were 0% (inactive) and 42.1%.
As for `NC(=O)c1ccc(CN2CCC(Cc3ccccc3)CC2)cc1`, the activation was 347% (active) and the normalized cell count is 40.1%.
`CCOC(=O)c1[nH]c2ccc(OC)cc2c1NC(=O)N1CCOCC1`: the activation is 3.57% (inactive) and the normalized cell count was found to be 45.3%.
For `Cc1ccc2c(NC(=O)C3CC3)cccc2n1` the same measures were 140% (active) and 109%.
For `COc1cc(NC(=S)NNC(=O)CC(C)C)c(OC)cc1Cl`, the activation was 9.38% (inactive) and the normalized cell count is 70.7%.
Turning to `O=C(Nc1ccncc1)c1cc2ccccc2o1`, the activation is 342% (inactive) and the normalized cell count came to 93.3%.
For `O=C(Cc1coc2ccc3ccccc3c12)NCc1cccs1`, the activation was -2.94% (inactive) and the normalized cell count came out at 153%.
For `COc1ccc(S(=O)(=O)N2CCC(C(=O)N3CCc4ccccc4C3)CC2)cc1OC` the same measures were 8.7% (inactive) and 157%.
As for `COC(=O)c1ccc(NC(=O)CSc2nnc(CNc3ccc(OC)cc3)n2C)cc1`, the activation was 0% (inactive) and the normalized cell count stood at 125%.
